Laboratory results taken from the RNAGym collection of RNA variant scans (doi:10.1101/gad.245936.114).
Variants at the floor of the assay were thinned out.

B1: tRNA (parent)
chain: CUCUCGGUAGCCAAGUUGGUUUAAGGCGCAAGACUUUAAUUUAUCACUACGAAAUCUUGAGAUCGGGCGUUCGACUCGCCCCCGGGAGAUUUUUUCCUCGAGCAA

Variants of: B1
Test: nonsense suppression (GFP-seq) (ratio to wild type); higher = more function; SUP4oc tRNA, yeast GFP reporter sort-seq
Outline: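 Yeast were grown in raffinose/galactose medium with 80 mg/L adenine, each strain bearing a genome-integrated ochre-suppressor tRNA variant from a ~3% random-mutation library, a galactose-driven GFP ochre reporter, and RFP. After sorting into GFP/RFP bins, every bin was sequenced on an Illumina platform at phred ≥30. The GFPSEQ value, a measure of nonsense suppression, is the weighted bin median GFP/RFP relative to the unmutated parent tRNA, using each variant's estimated cell share per bin as the weight. Only variants with ≥100 reads and ≥30 cells were included.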
In the case of U20C C83G G86A, the nonsense suppression is reported as no more than 0.026. With U20G C80U the nonsense suppression was 0.202. G19U A54U C72G gave a nonsense suppression of no more than 0.026. U20G A33G showed a nonsense suppression of 0.18. U20G A33U gave a nonsense suppression of 0.0902. U20C gave a nonsense suppression of 0.848. For U20A, the nonsense suppression was 1.18. In the case of U20G, the nonsense suppression is reported as 0.989. Variant U20G C82U has a nonsense suppression of 0.838. In the case of U20C U21A, the nonsense suppression is reported as 0.188. With U20C U21C the nonsense suppression was 1.15. In the case of U20G U71G, the nonsense suppression is reported as no more than 0.026. U20A A24U U63A gave a nonsense suppression of no more than 0.026. U21A G85A gave a nonsense suppression of 1.06. U21A A24C gave a nonsense suppression of 0.753. U21A A24U showed a nonsense suppression of 0.184. With G19C U71C the nonsense suppression was no more than 0.026. With U20C G61A the nonsense suppression was 0.212. G19C U63C C83A gave a nonsense suppression of 0.789. In the case of U21A C34G C82U A89U, the nonsense suppression is reported as no more than 0.026. With U20C A87G the nonsense suppression was 0.213. For U20C A87U, the nonsense suppression was 0.0273. Work on U20A U76C yielded a nonsense suppression of 0.719. U21A A54U U76C showed a nonsense suppression of 0.751. With U20A A31G the nonsense suppression was 0.461. With U20A A23G U63C the nonsense suppression was no more than 0.026. In the case of U21C A23C U71G G78A, the nonsense suppression is reported as no more than 0.026. For G19C G67C, the nonsense suppression was no more than 0.026. In the case of U20A U55C C82G, the nonsense suppression is reported as no more than 0.026. In the case of U20C C72G, the nonsense suppression is reported as 0.063. Work on U20G C56U yielded a nonsense suppression of 0.148. In the case of U20C G85A, the nonsense suppression is reported as 0.861. U20C C64U gave a nonsense suppression of 0.0503. Work on G19U A24G G78C A89C yielded a nonsense suppression of no more than 0.026. U20A G78A gave a nonsense suppression of 0.0977. Work on U21C A31G yielded a nonsense suppression of 1. In the case of U20C U22C, the nonsense suppression is reported as 0.814. With U20C A89U the nonsense suppression was 0.0684. For U20C U55C, the nonsense suppression was 0.0996. U20G G28A C82U gave a nonsense suppression of 0.239. U20C A30U gave a nonsense suppression of 0.0386. U20C A30G showed a nonsense suppression of 0.129. Variant U21A U55C C79U has a nonsense suppression of no more than 0.026. Work on G19U C29A G59A yielded a nonsense suppression of no more than 0.026. Work on U20A U63A yielded a nonsense suppression of 0.187. For U20A U63G, the nonsense suppression was 0.106. U20A U63C showed a nonsense suppression of 0.191. U20G U22G gave a nonsense suppression of 1.06. U20C U22C A54U gave a nonsense suppression of 0.412. In the case of U20A A24U, the nonsense suppression is reported as 0.0696. With U20A A24C the nonsense suppression was 0.192. Variant U20C C80U has a nonsense suppression of 0.036. Work on U20A G28C yielded a nonsense suppression of 0.182. Variant U20A G28A has a nonsense suppression of 0.813. For U20A U71A, the nonsense suppression was no more than 0.026. Work on U21A A30G yielded a nonsense suppression of 0.42. Variant U20G U63G has a nonsense suppression of 0.495. For U20G U63A, the nonsense suppression was 1.06. Variant U20C A60G has a nonsense suppression of 0.0437. Variant U21A U76C has a nonsense suppression of 1.18. In the case of U20A C75G, the nonsense suppression is reported as 0.473. Work on U20G G32C A62U yielded a nonsense suppression of no more than 0.026. U20A C56A G66A showed a nonsense suppression of no more than 0.026. U20G G25A G78A gave a nonsense suppression of no more than 0.026. Work on U21A G66U C80G yielded a nonsense suppression of 0.219. Work on G19C U22C C68U yielded a nonsense suppression of no more than 0.026. U20C G28A U57G C77A showed a nonsense suppression of 0.813. With U21C the nonsense suppression was 0.954. Work on U21A yielded a nonsense suppression of 1.02. With U20C U63G the nonsense suppression was 0.0493. U21A A54U showed a nonsense suppression of 0.737. For U21C A54U U57C G59A A89G, the nonsense suppression was no more than 0.026. Work on G19U G28A C56G yielded a nonsense suppression of no more than 0.026. U20C C79U G84U showed a nonsense suppression of no more than 0.026. U20G C81G gave a nonsense suppression of no more than 0.026. Variant U21C A54C U63G C82U has a nonsense suppression of no more than 0.026. In the case of U21A U63G G86A, the nonsense suppression is reported as no more than 0.026. For U20G A23U G88U, the nonsense suppression was no more than 0.026. For U20C G78U, the nonsense suppression was 0.0456. For U20C C75U, the nonsense suppression was 0.843. G19C A23C C56G G85U showed a nonsense suppression of no more than 0.026. Variant U20A G61U has a nonsense suppression of 0.217. In the case of U20A G61C, the nonsense suppression is reported as 0.0711. For U20G A60G, the nonsense suppression was 0.477. With U20G A60U the nonsense suppression was 1.12. Work on G19U G67U yielded a nonsense suppression of no more than 0.026. In the case of U21A U22G U76A C77A G88A, the nonsense suppression is reported as no more than 0.026. Work on U20C C77U yielded a nonsense suppression of 0.0349. Work on G19C A30U yielded a nonsense suppression of no more than 0.026. With U20G G26C the nonsense suppression was no more than 0.026. For U20C U76C, the nonsense suppression was 0.228. G19C U21C showed a nonsense suppression of no more than 0.026. With U21A G28C the nonsense suppression was 0.495. Work on U20C A24C yielded a nonsense suppression of 0.249. With U21A A60G the nonsense suppression was 0.302. With U20C C29U the nonsense suppression was 0.0276. With G19U G26C U57C the nonsense suppression was no more than 0.026. U20G U21A showed a nonsense suppression of 1.18. U20G U21G showed a nonsense suppression of 0.75. With U20G U21C the nonsense suppression was 0.761. U20A C75G G85U gave a nonsense suppression of 0.154. In the case of U21A A31G, the nonsense suppression is reported as 1.16. For U20G G61A, the nonsense suppression was 0.635. Variant U20G G61C has a nonsense suppression of 0.615. In the case of U20G G61U, the nonsense suppression is reported as 0.874. Variant U20G G85U has a nonsense suppression of 0.81. For U20G G85C, the nonsense suppression was 0.0271. For U20G G59C C64A G85U, the nonsense suppression was no more than 0.026. For U20A U35G A60C G69A C82A, the nonsense suppression was no more than 0.026. With U20C U35C the nonsense suppression was 0.0559. Variant U20A U57A has a nonsense suppression of no more than 0.026. With U20G G67A the nonsense suppression was 0.0529. In the case of U21A A87G, the nonsense suppression is reported as 0.493. Variant U20C G59A has a nonsense suppression of 0.0894. In the case of U20A G73C, the nonsense suppression is reported as 0.0366. U21A U55C U57G gave a nonsense suppression of no more than 0.026. With U20A A87G the nonsense suppression was 0.226. Variant U20G C79G A87G has a nonsense suppression of no more than 0.026. Work on U20G A30U yielded a nonsense suppression of 0.444. U20C G86A gave a nonsense suppression of no more than 0.026. With U20C G86C the nonsense suppression was no more than 0.026. Work on U21C A24U yielded a nonsense suppression of 0.194. U21C A24G showed a nonsense suppression of 0.0906. For U20A A54U U76C, the nonsense suppression was 0.24. For U21A C75A, the nonsense suppression was 0.947. In the case of U20A G85U, the nonsense suppression is reported as 0.0676. For U21A U22A G28C U55A G69A, the nonsense suppression was no more than 0.026. For U21A G65C U71A G78U, the nonsense suppression was no more than 0.026. With U21C A30G the nonsense suppression was 0.967. With G19U G25A A31G U35G C64G the nonsense suppression was no more than 0.026. Work on G19C C56U U57C yielded a nonsense suppression of no more than 0.026. G19U G28A gave a nonsense suppression of 0.0287. Variant G19C C34U U71C C82G has a nonsense suppression of no more than 0.026. In the case of U21A A54C G61A, the nonsense suppression is reported as 0.215. In the case of U21C A60U C68U, the nonsense suppression is reported as 1.05. In the case of U20G U55C, the nonsense suppression is reported as 0.849. G19C C27G A30U U55C gave a nonsense suppression of no more than 0.026. In the case of U21A C29A C79U, the nonsense suppression is reported as no more than 0.026. For U20C A31U, the nonsense suppression was 0.0722. For U20C A31G, the nonsense suppression was 0.0336. U20A C34U G66U gave a nonsense suppression of no more than 0.026. Variant U21A G78C has a nonsense suppression of 0.0372. With U20A A74U the nonsense suppression was 0.0745. With U20C C56G the nonsense suppression was no more than 0.026. For U20C G28A, the nonsense suppression was 0.192. Variant U20A A60U C79U has a nonsense suppression of 0.212. For G19U A24G A87G, the nonsense suppression was no more than 0.026. In the case of G19U A23U C34A U63G, the nonsense suppression is reported as no more than 0.026. U20C A54U gave a nonsense suppression of 0.62. U20C A54G gave a nonsense suppression of 0.052. For U20A U22C, the nonsense suppression was 1.11. U20G G73A gave a nonsense suppression of 0.677. In the case of U20G C29U, the nonsense suppression is reported as 1.12. In the case of U20G A54U, the nonsense suppression is reported as 1.04. U21A G61U gave a nonsense suppression of 0.791. U20C C27G gave a nonsense suppression of no more than 0.026. In the case of U20G U55C A74G, the nonsense suppression is reported as no more than 0.026. With G19U U55G the nonsense suppression was no more than 0.026. U20C G88U showed a nonsense suppression of no more than 0.026. U21A C79G gave a nonsense suppression of no more than 0.026. Work on U21A C79U yielded a nonsense suppression of 0.444. U20C A31C C79A G85C showed a nonsense suppression of no more than 0.026. U21A C83G G88U gave a nonsense suppression of no more than 0.026. G19U A60U G73U showed a nonsense suppression of no more than 0.026. Work on U20C U57C U58G G61C yielded a nonsense suppression of no more than 0.026. For G19C U21C G66C G84A G86A, the nonsense suppression was no more than 0.026. With U21C A30G A31G U63C the nonsense suppression was no more than 0.026.
